Reference: publication PMC8473721 (Journal of Inflammation Research, 2021)

Tested on: MCF-7 human breast tumor xenograft
Assay: In vivo anticancer activity in human breast tumor xenograft model
Parameters: species or system female nude (nu/nu) mice
Details: 10 mg/kg BW
Method in brief: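 Female nu/nu mice (6~7 weeks) were given about 1.5×10^7 MCF-7 cells subcutaneously in the dorsal back, in medium:Matrigel 1:1. Estradiol cyclopentyl propionate (100 µg/mouse) was given s.c. twice weekly. Once tumors reached ≥5 mm, mice were randomised, six per group, to 5 mg/kg BW test compound for 45 days, paclitaxel 10 mg/kg, or vehicle. Tumor size, BW and toxicity signs were recorded every 4 days.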

## CC(=O)O[C@H]1C(=O)[C@@]2(C)[C@H]([C@H](OC(=O)c3ccccc3)[C@]3(O)C[C@H](OC(=O)[C@H](O)[C@@H](NC(=O)c4ccccc4)c4ccccc4)C(C)=C1C3(C)C)[C@]1(OC(C)=O)CO[C@@H]1C[C@@H]2O [paclitaxel]
  tumor growth: significantly (p<0.001) inhibited tumor growth
